For 18 molecules, IC50 and inhibition results are on record in ChEMBL document CHEMBL1154092, “Chiral 3-(4,5-dihydrooxazol-2-yl)phenyl alkylcarbamates as novel FAAH inhibitors: Insight into FAAH enantioselectivity by molecular docking and interaction fields” (Eur J Med Chem, 2009).

pIC50: −log10 of the molar value.

Assay [1] concerns the target T1, Fatty-acid amide hydrolase 1 (Rattus norvegicus, UniProt P97612).
T1 sequence (P97612 whole entry): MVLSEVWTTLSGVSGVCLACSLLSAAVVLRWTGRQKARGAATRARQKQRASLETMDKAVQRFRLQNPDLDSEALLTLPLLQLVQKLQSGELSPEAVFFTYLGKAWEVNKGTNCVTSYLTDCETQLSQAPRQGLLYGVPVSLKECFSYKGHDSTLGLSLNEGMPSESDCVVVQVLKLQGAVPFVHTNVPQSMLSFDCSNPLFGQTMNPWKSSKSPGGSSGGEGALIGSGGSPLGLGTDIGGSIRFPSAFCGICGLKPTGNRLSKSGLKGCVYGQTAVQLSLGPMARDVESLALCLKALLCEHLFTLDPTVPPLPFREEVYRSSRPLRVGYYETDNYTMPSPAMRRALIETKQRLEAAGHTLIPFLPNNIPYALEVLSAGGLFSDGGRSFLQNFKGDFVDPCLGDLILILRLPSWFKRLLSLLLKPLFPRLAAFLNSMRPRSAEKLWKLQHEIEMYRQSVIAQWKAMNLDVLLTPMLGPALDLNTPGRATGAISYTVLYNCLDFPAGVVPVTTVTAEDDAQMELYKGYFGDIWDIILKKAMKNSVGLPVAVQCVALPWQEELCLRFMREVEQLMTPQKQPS
Briefly: Inhibition of FAAH in Wistar rat brain assessed as by liquid scintillation counting. The essentials: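 Rat cerebrum homogenate (8-week male Wistar, whole brain minus cerebellum, 10,000g supernatant in 0.1 M K phosphate pH 7.4) as enzyme, 18 µg protein. Preincubated with compound 10 min at 37 °C, then 2 μM [³H]AEA (ethanolamine 1-³H) added for 10 min at 37 °C. Buffer has 0.5% BSA, DMSO up to 5%. Stopped with EtOAc. Aqueous [³H]ethanolamine counted. Three independent experiments in duplicate; IC50 by nonlinear regression.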

Assay [2] deals with T2, Monoglyceride lipase (Rattus norvegicus) (UniProt Q8R431).
T2 sequence (whole entry): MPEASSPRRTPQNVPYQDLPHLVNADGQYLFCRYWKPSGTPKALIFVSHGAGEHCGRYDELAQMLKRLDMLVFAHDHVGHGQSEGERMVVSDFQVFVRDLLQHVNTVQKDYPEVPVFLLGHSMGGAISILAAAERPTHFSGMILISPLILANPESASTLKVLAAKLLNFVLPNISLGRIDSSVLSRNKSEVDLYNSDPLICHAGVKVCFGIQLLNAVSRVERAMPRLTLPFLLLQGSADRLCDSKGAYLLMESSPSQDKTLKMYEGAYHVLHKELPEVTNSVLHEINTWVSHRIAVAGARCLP
The assay can be described thus: Inhibition of MGL in Wistar rat cerebellar membrane at 100 uM by reversed-phase HPLC relative to control. The assay is classed as cell membranes. To be noted: Cerebellum. The essentials: (§1)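 Cerebellar membranes from 4-week male Wistar rats. 10 µg protein preincubated with compound 30 min at 25 °C in Tris-HCl pH 7.4, EDTA, 0.5% BSA, 1.25% DMSO. Incubation 90 min at 25 °C with 5 µg protein and 50 μM 2-AG (100 mM NaCl, 5 mM MgCl₂). Stopped with acidified acetonitrile at 0 and 90 min. Arachidonic acid by C18 HPLC, UV 211 nm. Activity as % of control, n = 2.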

Assay [3] addresses T3, Monoglyceride lipase (Homo sapiens) (UniProt Q99685).
T3 sequence (whole entry): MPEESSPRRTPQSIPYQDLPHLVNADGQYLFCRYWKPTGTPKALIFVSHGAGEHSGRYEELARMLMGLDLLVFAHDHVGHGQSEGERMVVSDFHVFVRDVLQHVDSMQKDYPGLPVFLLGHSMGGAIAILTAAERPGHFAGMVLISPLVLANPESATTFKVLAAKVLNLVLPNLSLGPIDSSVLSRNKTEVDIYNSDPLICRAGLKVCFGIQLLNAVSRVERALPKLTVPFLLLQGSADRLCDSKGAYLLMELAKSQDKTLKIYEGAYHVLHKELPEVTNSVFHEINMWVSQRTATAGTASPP
The assay can be described thus: Inhibition of human recombinant MGL by liquid scintillation counting. To be noted: concentration not given here. The essentials: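 hrMGL preincubated with compound 10 min at 37 °C in 50 mM Tris-HCl pH 7.4, 1 mM EDTA, 0.5% BSA, DMSO ≤5%. Then [³H]2-oleoylglycerol (glycerol-1,2,3-³H) added to 50 μM final for 10 min at 37 °C. Stopped with EtOAc. Aqueous-phase [³H]glycerol counted by liquid scintillation.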

In assay [4] the target is T2, Monoglyceride lipase (Rattus norvegicus). The assay can be described thus: Inhibition of MGL in Wistar rat cerebellar membrane at 1 uM by reversed-phase HPLC relative to control. It counts as cell membranes. To be noted: Cerebellum. The essentials:
as §1

By pIC50 is commonly meant the IC50 on a negative log10 scale, so that one unit is a factor of ten. One may read the inhibition as the share of the control response that was lost under treatment. As for `O=C(NC1CCCCC1)Oc1cccc(C2=N[C@H](Cc3ccccc3)CO2)c1`, the negative logarithm of the IC50 (pIC50) in assay [1] was 6.23. Moreover, the inhibition in assay [2] came out at 14%.
In the same order, the values of `O=C(NC1CCCCC1)Oc1cccc(C2=N[C@@H](Cc3c[nH]c4ccccc34)CO2)c1` are 5.72 and 25%.
Turning to `C[C@H]1CN=C(c2cccc(OC(=O)NC3CCCCC3)c2)O1`, in assay [1], the pIC50 was 8.17. The inhibition in assay [3] was found to be 14%.
Regarding `COC(=O)[C@H]1COC(c2cccc(OC(=O)NC3CCCCC3)c2)=N1`, in assay [1], the pIC50 was 7.05. This molecule displayed an inhibition in assay [2] of 35%.
On to `CCCNC(=O)Oc1cccc(-c2nc3ncccc3o2)c1`, for which the pIC50 in assay [1] is 6.17. Also, in assay [2], the inhibition is 29%.
Take `C[C@@H]1CN=C(c2cccc(OC(=O)NC3CCCCC3)c2)O1`: the pIC50 in assay [1] is 7.14. The inhibition in assay [3] was found to be 13%.
For `C[C@@H]1COC(c2cccc(OC(=O)NC3CCCCC3)c2)=N1`, the negative-log IC50 (pIC50) in assay [1] is 7.80. The molecule also had an inhibition in assay [2] of 16%.
In the same order, the values of `C[C@H]1COC(c2cccc(OC(=O)NC3CCCC3)c2)=N1` are 6.96 and 28%.
Taken in the same sequence, the figures for `O=C(NC1CCCCC1)Oc1cccc(C2=NCCO2)c1` were 8.92 and 22%.
Taken in the same sequence, the figures for `COC(=O)[C@@H]1COC(c2cccc(OC(=O)NC3CCCCC3)c2)=N1` were 8.03 and 25%.
For the molecule `CCCNC(=O)Oc1cccc(-c2nc3ccccc3o2)c1`, the negative logarithm of the IC50 (pIC50) in assay [1] was 5.52. In assay [2], this molecule showed an inhibition of 26%.
In the same order, the values of `C[C@H]1COC(c2cccc(OC(=O)NC3CCCCC3)c2)=N1` are 7.29 and 28%.
Taken in the same sequence, the figures for `O=C(NC1CCCCC1)Oc1cccc(C2=N[C@@H](Cc3ccccc3)CO2)c1` were 5.68 and 17%.
In the same order, the values of `CCCNC(=O)Oc1cccc(C2=NCCO2)c1` are 7.48 and 32%.
Regarding `CCCNC(=O)Oc1cccc(-c2nc3ncncc3o2)c1`, the pIC50 in assay [1] is 5.35. For the same molecule, the inhibition in assay [3] was determined as 18%.
Take `O=C(NC1CCCC1)Oc1cccc(C2=NCCO2)c1`: the pIC50 in assay [1] was 7.89. For the same molecule, the inhibition in assay [4] stood at 10%.
Consider `CC1(C)COC(c2cccc(OC(=O)NC3CCCC3)c2)=N1`, for which, in assay [1], the negative logarithm of the IC50 (pIC50) was 7.19. The same molecule yielded an inhibition in assay [2] of 28%.
`CC1(C)COC(c2cccc(OC(=O)NC3CCCCC3)c2)=N1`: the negative-log IC50 (pIC50) in assay [1] was 7.34. The molecule further showed an inhibition in assay [2] of 20%.
